Data reported in ChEMBL document CHEMBL4385593, “Design, synthesis and biological evaluation of novel benzothiadiazine derivatives as potent PI3Kδ-selective inhibitors for treating B-cell-mediated malignancies” (Eur J Med Chem, 2019).
pIC50: −log10 of the molar value.

How the values were obtained:
Homo sapiens [1] = species: Homo sapiens; test: Selectivity ratio of IC50 for His6-tagged recombinant full length human N-terminal PI3Kbeta to IC50 for His-tagged recombinant human PI3K p110delta/p85alpha
Homo sapiens [2] = species: Homo sapiens; test: Selectivity ratio of IC50 for His-tagged recombinant human full length PI3K p110gamma to IC50 for His-tagged recombinant human PI3K p110delta/p85alpha
[3] = biological target: PI3-kinase p110-delta/p85-alpha (Homo sapiens, UniProt O00329); test: Inhibition of His-tagged recombinant human PI3K p110delta/p85alpha using lipid substrate incubated for 2 hrs by ADP-Glo assay; type: protein-complex assay
[4] = biological target: Phosphatidylinositol 4,5-bisphosphate 3-kinase catalytic subunit beta isoform (Homo sapiens, UniProt P42338); test: Inhibition of His6-tagged recombinant full length human N-terminal PI3Kbeta expressed in baculovirus infected Sf21 cells using lipid substrate incubated for 2 hrs by ADP-Glo assay
[5] = biological target: Phosphatidylinositol 4,5-bisphosphate 3-kinase catalytic subunit gamma isoform (Homo sapiens, UniProt P48736); test: Inhibition of His-tagged recombinant human full length PI3K p110gamma expressed in baculovirus expression system using lipid substrate incubated for 2 hrs by ADP-Glo assay
[6] = biological target: PI3-kinase p110-alpha/p85-alpha (Homo sapiens, UniProt P42336); test: Inhibition of His-tagged recombinant human full length PI3K p110alpha/p85alpha expressed in baculovirus expression system using lipid substrate incubated for 60 mins by kinase-Glo reagent based luminescence assay
SU-DHL-6 = test: Growth inhibition of human SU-DHL6 cells incubated for 72 hrs by CellTiter-Glo assay; type: functional; conditions: SU-DHL-6, 72 h
Procedure, shortened: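 SU-DHL-6 cells were seeded at 1 × 10^4 per well and exposed to compound or medium alone for 72 h. Viability was measured by CellTiter-Glo luminescence, and GI50 was derived by curve fitting.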

Homo sapiens [7] = species: Homo sapiens; test: Selectivity ratio of IC50 for His-tagged recombinant human full length PI3K p110alpha/p85alpha to IC50 for His-tagged recombinant human PI3K p110delta/p85alpha
[8] = Clearance in Sprague-Dawley rat at 2 mg/kg, iv by LC/MS/MS analysis; type: ADME, organism-based; conditions: in vivo
[9] = AUC (0 to t) in Sprague-Dawley rat at 10 mg/kg, po by LC/MS/MS analysis; type: ADME, organism-based; conditions: in vivo
Procedure, shortened: (§1)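 Male SD rats, three per group, dosed iv at 2 mg/kg or orally at 10 mg/kg. iv dose was a 0.4 mg/mL solution in 5% DMSO/10% Solutol/10% EtOH/75% saline. Oral dose was a 1 mg/mL suspension in 2% DMSO/98% MC (0.5%). Terminal orbital blood was taken into EDTA-2K under isoflurane at set time points. Plasma levels were measured by LC/MS/MS.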

[10] = Half life in Sprague-Dawley rat at 10 mg/kg, po by LC/MS/MS analysis; type: ADME, organism-based; conditions: in vivo; procedure, shortened: as §1
[11] = Volume of distribution at steady state in Sprague-Dawley rat at 2 mg/kg, iv by LC/MS/MS analysis; type: ADME, organism-based; conditions: in vivo, read-out: Vdss; procedure, shortened: as §1
[12] = AUC (0 to t) in Sprague-Dawley rat at 2 mg/kg, iv by LC/MS/MS analysis; type: ADME, organism-based; conditions: in vivo; procedure, shortened: as §1
[13] = Half life in Sprague-Dawley rat at 2 mg/kg, iv by LC/MS/MS analysis; type: ADME, organism-based; conditions: in vivo; procedure, shortened: as §1
[14] = Oral bioavailability in Sprague-Dawley rat at 10 mg/kg by LC/MS/MS analysis; type: ADME, organism-based; conditions: in vivo; procedure, shortened: as §1
[15] = Cmax in Sprague-Dawley rat at 10 mg/kg, po by LC/MS/MS analysis; type: ADME, organism-based; design: dose 10 mg/kg, route oral; conditions: in vivo; procedure, shortened: as §1

Sequence of PI3-kinase p110-alpha/p85-alpha (P27986 whole entry): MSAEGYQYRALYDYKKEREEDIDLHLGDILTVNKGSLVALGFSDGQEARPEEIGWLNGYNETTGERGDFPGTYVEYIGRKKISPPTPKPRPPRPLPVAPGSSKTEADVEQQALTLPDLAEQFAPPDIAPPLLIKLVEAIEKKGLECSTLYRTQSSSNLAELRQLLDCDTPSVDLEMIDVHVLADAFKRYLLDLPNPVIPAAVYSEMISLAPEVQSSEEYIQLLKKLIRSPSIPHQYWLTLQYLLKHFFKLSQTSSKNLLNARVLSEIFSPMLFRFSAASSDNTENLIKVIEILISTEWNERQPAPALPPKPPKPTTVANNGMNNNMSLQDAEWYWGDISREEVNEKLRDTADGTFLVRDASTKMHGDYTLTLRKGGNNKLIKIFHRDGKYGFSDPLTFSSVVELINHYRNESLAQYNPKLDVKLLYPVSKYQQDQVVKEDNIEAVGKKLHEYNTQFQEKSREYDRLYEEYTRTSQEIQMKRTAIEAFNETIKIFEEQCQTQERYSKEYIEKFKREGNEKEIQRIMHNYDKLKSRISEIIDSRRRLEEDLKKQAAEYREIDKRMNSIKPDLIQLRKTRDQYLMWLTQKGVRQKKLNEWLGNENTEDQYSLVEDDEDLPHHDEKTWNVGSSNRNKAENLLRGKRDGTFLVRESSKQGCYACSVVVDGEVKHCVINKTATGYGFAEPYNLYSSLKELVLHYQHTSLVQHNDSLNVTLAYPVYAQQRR
Sequence of PI3-kinase p110-alpha/p85-alpha (P42336 whole entry): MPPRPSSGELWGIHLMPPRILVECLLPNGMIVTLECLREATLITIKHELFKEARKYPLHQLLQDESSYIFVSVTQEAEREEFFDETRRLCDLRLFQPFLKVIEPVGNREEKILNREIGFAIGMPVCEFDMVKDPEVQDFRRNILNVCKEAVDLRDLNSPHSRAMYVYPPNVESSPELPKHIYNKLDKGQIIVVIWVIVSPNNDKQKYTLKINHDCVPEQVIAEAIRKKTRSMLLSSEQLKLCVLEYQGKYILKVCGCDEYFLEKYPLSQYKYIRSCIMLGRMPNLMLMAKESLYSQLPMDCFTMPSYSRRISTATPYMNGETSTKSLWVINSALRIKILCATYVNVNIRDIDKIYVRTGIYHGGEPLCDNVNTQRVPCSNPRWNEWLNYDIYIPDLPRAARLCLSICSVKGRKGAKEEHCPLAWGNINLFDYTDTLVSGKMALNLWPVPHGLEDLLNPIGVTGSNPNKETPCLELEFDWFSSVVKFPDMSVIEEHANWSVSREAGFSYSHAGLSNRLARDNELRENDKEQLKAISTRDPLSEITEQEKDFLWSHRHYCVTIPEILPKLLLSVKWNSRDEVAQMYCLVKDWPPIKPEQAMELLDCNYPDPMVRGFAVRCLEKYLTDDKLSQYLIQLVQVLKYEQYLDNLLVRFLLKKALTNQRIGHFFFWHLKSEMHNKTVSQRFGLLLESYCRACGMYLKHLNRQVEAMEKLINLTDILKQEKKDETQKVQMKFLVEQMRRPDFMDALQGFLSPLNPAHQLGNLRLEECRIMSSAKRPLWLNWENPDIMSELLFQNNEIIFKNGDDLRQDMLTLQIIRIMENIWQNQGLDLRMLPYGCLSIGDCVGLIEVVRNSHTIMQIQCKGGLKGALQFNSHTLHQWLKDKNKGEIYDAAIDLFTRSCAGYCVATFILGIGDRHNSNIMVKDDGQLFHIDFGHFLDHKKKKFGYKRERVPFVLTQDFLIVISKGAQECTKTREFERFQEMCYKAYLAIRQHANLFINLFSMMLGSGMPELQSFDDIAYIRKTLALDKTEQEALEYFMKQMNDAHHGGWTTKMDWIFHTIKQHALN
Sequence of PI3-kinase p110-delta/p85-alpha (P27986 whole entry, canonical isoform): as the sequence (P27986 whole entry) above
Sequence of PI3-kinase p110-delta/p85-alpha (O00329 whole entry, canonical isoform): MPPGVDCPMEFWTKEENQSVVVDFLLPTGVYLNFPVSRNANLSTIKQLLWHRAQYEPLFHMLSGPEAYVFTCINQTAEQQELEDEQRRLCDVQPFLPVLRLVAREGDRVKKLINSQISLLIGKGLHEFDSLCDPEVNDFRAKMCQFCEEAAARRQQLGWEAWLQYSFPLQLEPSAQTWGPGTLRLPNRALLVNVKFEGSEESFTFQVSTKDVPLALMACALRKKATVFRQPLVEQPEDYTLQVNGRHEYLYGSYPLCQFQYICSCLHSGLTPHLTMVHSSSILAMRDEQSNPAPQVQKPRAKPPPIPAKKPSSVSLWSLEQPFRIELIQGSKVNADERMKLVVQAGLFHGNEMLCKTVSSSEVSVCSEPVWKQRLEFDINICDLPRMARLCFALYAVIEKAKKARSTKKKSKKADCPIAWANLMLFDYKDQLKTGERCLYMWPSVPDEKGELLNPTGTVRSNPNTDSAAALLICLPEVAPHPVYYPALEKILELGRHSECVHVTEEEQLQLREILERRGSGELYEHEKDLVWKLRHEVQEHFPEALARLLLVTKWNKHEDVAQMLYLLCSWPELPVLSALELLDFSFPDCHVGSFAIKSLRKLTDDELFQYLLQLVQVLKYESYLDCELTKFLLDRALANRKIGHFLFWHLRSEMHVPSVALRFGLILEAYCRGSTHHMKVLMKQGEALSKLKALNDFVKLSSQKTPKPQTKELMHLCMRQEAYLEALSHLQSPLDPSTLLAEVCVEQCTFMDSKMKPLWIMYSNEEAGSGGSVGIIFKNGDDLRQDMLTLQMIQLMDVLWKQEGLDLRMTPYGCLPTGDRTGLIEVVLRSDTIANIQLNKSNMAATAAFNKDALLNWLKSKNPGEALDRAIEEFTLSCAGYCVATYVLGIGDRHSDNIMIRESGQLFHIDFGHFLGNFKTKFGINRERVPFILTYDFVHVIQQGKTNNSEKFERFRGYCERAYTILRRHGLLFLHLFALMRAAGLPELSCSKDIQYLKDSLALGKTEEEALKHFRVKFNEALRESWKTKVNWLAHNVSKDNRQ
Sequence of Phosphatidylinositol 4,5-bisphosphate 3-kinase catalytic subunit beta isoform (P42338 whole entry, canonical isoform): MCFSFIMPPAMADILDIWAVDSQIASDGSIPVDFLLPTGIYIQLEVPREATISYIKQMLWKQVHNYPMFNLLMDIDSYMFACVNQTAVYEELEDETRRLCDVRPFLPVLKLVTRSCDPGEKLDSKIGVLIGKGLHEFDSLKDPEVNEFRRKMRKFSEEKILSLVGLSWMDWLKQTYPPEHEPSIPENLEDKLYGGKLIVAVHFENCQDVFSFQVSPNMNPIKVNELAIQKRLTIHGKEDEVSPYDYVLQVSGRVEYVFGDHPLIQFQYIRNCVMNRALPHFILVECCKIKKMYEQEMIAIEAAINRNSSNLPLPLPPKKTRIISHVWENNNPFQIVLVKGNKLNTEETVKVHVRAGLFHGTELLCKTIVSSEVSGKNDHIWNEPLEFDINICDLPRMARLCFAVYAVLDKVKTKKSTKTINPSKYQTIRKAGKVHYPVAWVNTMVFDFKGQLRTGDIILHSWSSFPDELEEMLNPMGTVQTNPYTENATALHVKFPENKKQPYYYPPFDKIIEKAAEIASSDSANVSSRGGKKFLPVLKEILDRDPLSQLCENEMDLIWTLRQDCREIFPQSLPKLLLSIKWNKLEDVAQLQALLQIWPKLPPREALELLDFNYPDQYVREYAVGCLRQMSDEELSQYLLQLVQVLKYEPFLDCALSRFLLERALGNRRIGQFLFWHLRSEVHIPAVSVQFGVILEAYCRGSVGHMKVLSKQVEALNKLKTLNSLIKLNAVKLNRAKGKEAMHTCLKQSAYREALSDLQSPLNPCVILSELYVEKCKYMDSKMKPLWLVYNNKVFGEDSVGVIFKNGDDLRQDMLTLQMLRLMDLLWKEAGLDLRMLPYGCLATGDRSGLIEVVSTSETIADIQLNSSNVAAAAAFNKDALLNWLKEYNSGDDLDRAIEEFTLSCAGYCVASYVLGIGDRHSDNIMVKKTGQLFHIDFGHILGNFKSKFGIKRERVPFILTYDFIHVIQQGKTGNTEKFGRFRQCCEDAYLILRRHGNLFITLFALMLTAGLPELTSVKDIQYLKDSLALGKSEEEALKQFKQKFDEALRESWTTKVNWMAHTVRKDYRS
Sequence of Phosphatidylinositol 4,5-bisphosphate 3-kinase catalytic subunit gamma isoform (P48736 whole entry, canonical isoform): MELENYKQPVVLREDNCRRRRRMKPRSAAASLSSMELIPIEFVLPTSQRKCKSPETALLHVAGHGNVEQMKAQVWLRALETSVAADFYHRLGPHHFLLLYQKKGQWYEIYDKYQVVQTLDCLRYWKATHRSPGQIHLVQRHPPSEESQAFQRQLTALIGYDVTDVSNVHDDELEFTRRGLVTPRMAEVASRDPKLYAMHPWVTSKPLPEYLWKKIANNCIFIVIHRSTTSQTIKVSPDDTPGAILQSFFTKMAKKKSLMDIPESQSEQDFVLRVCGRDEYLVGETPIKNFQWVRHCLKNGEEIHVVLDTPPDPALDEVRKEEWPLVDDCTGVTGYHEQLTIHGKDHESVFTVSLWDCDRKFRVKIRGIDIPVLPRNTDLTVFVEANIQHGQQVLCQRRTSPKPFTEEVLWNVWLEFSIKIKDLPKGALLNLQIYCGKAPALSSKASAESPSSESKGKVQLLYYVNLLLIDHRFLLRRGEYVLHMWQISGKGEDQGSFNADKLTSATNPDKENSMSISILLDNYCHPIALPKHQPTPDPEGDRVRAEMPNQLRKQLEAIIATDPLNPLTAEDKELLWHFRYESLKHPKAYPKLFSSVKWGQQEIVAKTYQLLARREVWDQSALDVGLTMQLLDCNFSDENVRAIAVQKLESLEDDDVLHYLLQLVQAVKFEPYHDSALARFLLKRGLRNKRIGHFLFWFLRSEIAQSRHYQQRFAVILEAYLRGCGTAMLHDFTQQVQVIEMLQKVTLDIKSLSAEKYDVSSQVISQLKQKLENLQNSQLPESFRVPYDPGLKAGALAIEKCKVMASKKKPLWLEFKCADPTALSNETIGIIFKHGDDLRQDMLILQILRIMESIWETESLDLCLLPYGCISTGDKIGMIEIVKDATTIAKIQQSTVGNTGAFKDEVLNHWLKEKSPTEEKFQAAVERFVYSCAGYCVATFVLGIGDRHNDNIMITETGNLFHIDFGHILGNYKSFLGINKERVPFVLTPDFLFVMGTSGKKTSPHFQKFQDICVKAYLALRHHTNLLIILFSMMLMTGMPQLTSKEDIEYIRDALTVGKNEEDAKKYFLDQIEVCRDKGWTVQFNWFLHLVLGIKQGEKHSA

pIC50 [3] | GI50 (SU-DHL-6) [nM] | SMILES | also measured
8.15 | 70.3 | C[C@@H](Nc1ncnc(N)c1C#N)C1=Nc2cccc(Cl)c2S(=O)(=O)N1c1ccccc1 | Ratio IC50 (Homo sapiens [1]): 24; Ratio IC50 (Homo sapiens [2]): 16; pIC50 [4]: 6.77; pIC50 [5]: 6.95; pIC50 [6]: < 5.30; Ratio IC50 (Homo sapiens [7]): > 714
> 9.49 | 15.9 | C[C@H](Nc1ncnc(N)c1C#N)C1=Nc2cccc(Cl)c2S(=O)(=O)N1c1ccccc1 | Ratio IC50 (Homo sapiens [1]): > 172; Ratio IC50 (Homo sapiens [2]): > 313; pIC50 [4]: 7.26; pIC50 [5]: 7.00; pIC50 [6]: 6.00; Ratio IC50 (Homo sapiens [7]): > 3110
5.70 | – | CC(Nc1ncnc2[nH]cnc12)C1=Nc2ccccc2S(=O)(=O)N1c1ccc(F)cc1 (stereo not drawn) | –
< 5.52 | – | CCC(Nc1ncnc2[nH]cnc12)C1=Nc2ccccc2S(=O)(=O)N1c1cccc(C(F)(F)F)c1 (stereo not drawn) | –
7.27 | 7200 | CC(C1=Nc2cccc(F)c2S(=O)(=O)N1c1ccccc1)n1cnc2c(N)ncnc21 (stereo not drawn) | –
6.20 | – | CC(C1=Nc2ccccc2S(=O)(=O)N1c1ccc(F)cc1)n1cnc2c(N)ncnc21 (stereo not drawn) | –
6.46 | – | CC(Nc1ncnc2[nH]cnc12)C1=Nc2ccccc2S(=O)(=O)N1c1ccccc1 (stereo not drawn) | –
< 5.52 | – | CCC(Nc1ncnc2[nH]cnc12)C1=Nc2ccccc2S(=O)(=O)N1c1ccc(OC(F)(F)F)cc1 (stereo not drawn) | –
6.85 | 10500 | CCC(Nc1ncnc(N)c1C#N)C1=Nc2cccc(F)c2S(=O)(=O)N1c1ccccc1 (stereo not drawn) | –
7.04 | 4690 | CC(Nc1nc(F)nc2[nH]cnc12)C1=Nc2ccccc2S(=O)(=O)N1c1ccccc1 (stereo not drawn) | –
7.09 | 2190 | CCC(Nc1ncnc2[nH]cnc12)C1=Nc2cccc(Cl)c2S(=O)(=O)N1c1ccccc1 (stereo not drawn) | –
7.17 | 23100 | CC(C1=Nc2ccccc2S(=O)(=O)N1c1ccccc1)n1cnc2c(N)ncnc21 (stereo not drawn) | –
7.21 | 190 | C[C@@H](Nc1ncnc2[nH]cnc12)C1=Nc2cccc(Cl)c2S(=O)(=O)N1c1ccccc1 | Ratio IC50 (Homo sapiens [1]): 64; Ratio IC50 (Homo sapiens [2]): 31; pIC50 [4]: 5.40; pIC50 [5]: 5.72; pIC50 [6]: < 5.30; Ratio IC50 (Homo sapiens [7]): > 81
7.82 | 3500 | CC(Nc1ncnc(N)c1C#N)C1=Nc2ccccc2S(=O)(=O)N1c1ccccc1 (stereo not drawn) | –
6.21 | – | CC(C1=Nc2ccccc2S(=O)(=O)N1c1cccnc1)n1cnc2c(N)ncnc21 (stereo not drawn) | –
7.46 | 1220 | CC(Nc1ncnc(N)c1C#N)C1=Nc2cccc(F)c2S(=O)(=O)N1c1ccccc1 (stereo not drawn) | –
8.01 | 770 | CC(Nc1ncnc2[nH]cnc12)C1=Nc2cccc(Cl)c2S(=O)(=O)N1c1ccccc1 (stereo not drawn) | –
< 5.52 | – | CCC(Nc1ncnc2[nH]cnc12)C1=Nc2ccccc2S(=O)(=O)N1c1ccc(OC)c(OC)c1 (stereo not drawn) | –

Second part, the compound before the results:

SMILES | pIC50 [3] | GI50 (SU-DHL-6) [nM] | also measured
CCC(C1=Nc2ccccc2S(=O)(=O)N1c1ccc(F)cc1)n1cnc2c(N)ncnc21 (stereo not drawn) | < 5.52 | – | –
CC(=O)O[C@H]1C(=O)[C@@]2(C)[C@H]([C@H](OC(=O)c3ccccc3)[C@]3(O)C[C@H](OC(=O)[C@H](O)[C@@H](NC(=O)c4ccccc4)c4ccccc4)C(C)=C1C3(C)C)[C@]1(OC(C)=O)CO[C@@H]1C[C@@H]2O [PACLITAXEL] | – | 1.9 | –
CCC(Nc1ncnc2[nH]cnc12)C1=Nc2cccc(F)c2S(=O)(=O)N1c1ccccc1 (stereo not drawn) | < 5.52 | – | –
CC(Nc1ncnc2[nH]cnc12)C1=Nc2ccccc2S(=O)(=O)N1c1cccnc1 (stereo not drawn) | 6.04 | – | –
CC(Nc1nc(Cl)nc2[nH]cnc12)C1=Nc2ccccc2S(=O)(=O)N1c1ccccc1 (stereo not drawn) | 5.92 | – | –
CCC(C1=Nc2ccccc2S(=O)(=O)N1c1ccc(OC(F)(F)F)cc1)n1cnc2c(N)ncnc21 (stereo not drawn) | < 5.52 | – | –
C[C@H](Nc1ncnc2[nH]cnc12)C1=Nc2cccc(Cl)c2S(=O)(=O)N1c1ccccc1 | 8.34 | 33.2 | Ratio IC50 (Homo sapiens [1]): 167; clearance [8]: 25.8 mL/min/kg; Ratio IC50 (Homo sapiens [2]): 34; AUC(0-t) [9]: 2010 ng·h/mL; half-life [10]: 72 min; pIC50 [4]: 6.12; Vd [11]: 0.853 L/kg; AUC(0-t) [12]: 1400 ng·h/mL; half-life [13]: 31.1 min; pIC50 [5]: 6.81; pIC50 [6]: 5.44; bioavailability [14]: 29.2%; Ratio IC50 (Homo sapiens [7]): 791; Cmax [15]: 643 ng/mL
CCC(Nc1nc(F)nc2[nH]cnc12)C1=Nc2cccc(F)c2S(=O)(=O)N1c1ccccc1 (stereo not drawn) | 6.42 | – | –
CC(Nc1ncnc(N)c1C#N)C1=Nc2cccc(Cl)c2S(=O)(=O)N1c1ccccc1 (stereo not drawn) | 8.49 | 187 | –
CC(Nc1ncnc2[nH]cnc12)C1=Nc2ccccc2S(=O)(=O)N1c1cccc(C(F)(F)F)c1 (stereo not drawn) | < 5.52 | – | –
CC[C@H](Nc1ncnc2[nH]cnc12)c1nc2cccc(F)c2c(=O)n1-c1ccccc1 [IDELALISIB] | – | 124 | AUC(0-t) [9]: 3190 ng·h/mL; half-life [10]: 61.8 min; Vd [11]: 0.884 L/kg; AUC(0-t) [12]: 1400 ng·h/mL; half-life [13]: 31.1 min; bioavailability [14]: 45.8%; Cmax [15]: 2320 ng/mL
CCC(Nc1ncnc(N)c1C#N)C1=Nc2cccc(Cl)c2S(=O)(=O)N1c1ccccc1 (stereo not drawn) | 7.92 | 1680 | –
